In the EternaBench riboswitch data:

System: MS2 coat protein
Assay: apparent Kd, MS2 coat protein; higher = weaker binding; RNA-MaP array; FMN 200 µM where present
How it was run: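 Green signal was scaled to red-channel RNA signal and control-cluster median Fmax, and the apparent Kd was taken as the median of filtered per-cluster binding-curve fits. The binding series used SNAP-549-labelled MS2 coat protein from 0.7 or 1.5 nM, doubling to 3 µM, on designs transcribed by stalled E. coli RNA polymerase on Illumina sequencing-chip clusters. Each series ran without and then with constant ligand in 100 mM Tris-HCl pH 7.5, 80 mM KCl, 4 mM MgCl2, BSA, DTT, yeast tRNA and Tween-20.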

[1] = designed as: OFF switch for flavin mononucleotide, no ligand
[2] = ligand present: flavin mononucleotide, designed as: OFF switch for flavin mononucleotide
[3] = designed as: ON switch for flavin mononucleotide, no ligand
[4] = ligand present: flavin mononucleotide, designed as: ON switch for flavin mononucleotide

AAUAAGUGAGGAUAUGCGUCUGGUCCCGGGAGGGCUAUAUAACAUGAGGAUCACCCAUGUAGAAGGCACAAUAA
apparent Kd [1]: 16.8 nM | apparent Kd [2]: 13.9 nM

AAUAAUUAGUGAGGAUAUACAUAAUUUAUUACUGUAGAAGGCACAAACCUCAAGACAUGAGGAUCACCCAUGUGGUAUUUAAAU
apparent Kd [1]: 213 nM | apparent Kd [2]: 390 nM

AAUACAUGAGGAUCACCCAUGUUAUGAUCAAACAAUAUGAGUGAGGAUAUACUGAGUUAGUUAUGGUAGAAGGCACUGGGUUCA
apparent Kd [3]: 79.9 nM | apparent Kd [4]: 45.3 nM

AAUAGUGGCGUAGGAUAUCUGCGUACAUGAGGAUCACCCAUGUCUCCCAGCCGCUGAGCUGGGACAGAGAAGGGCGACCGCAUA
apparent Kd [3]: 229 nM | apparent Kd [4]: 88.9 nM

AAUAUAGAGCUGGAAUAAAACCUCACAUGAGGAUCACCCAUGUAGGAUAUCAGCACGAUAAGUGCUGAGAAGGACAUCCAGCUC
apparent Kd [1]: 15.6 nM | apparent Kd [2]: 17.9 nM

AAUAUAGAGCUGGUCUCAUAAUAAACAUGAGGAUCACCCAUGUAGGAUAUCAGCACGAUAAGUGCUGAGAAGGACAUCCAGCUC
apparent Kd [1]: 21.4 nM | apparent Kd [2]: 47 nM

AAUAUGUUAGGAUAUGCUGCUCGUCACAAAAGUGAUGAGUAGCAGAAGGGACAUGAGGAUCACCCAUGUAAAGA
apparent Kd [1]: 36.6 nM | apparent Kd [2]: 29.6 nM

AAUAUGUUGCAGAAGGCCAUGUUGUGGUAGUACCUCAUGACAUGAGGAUCACCCAUGUCUGUGUUGGAGGAUAUGCAAUAUAUU
apparent Kd [1]: 7.24 nM | apparent Kd [2]: 12.3 nM

AAUCAGCGAGGAUAUACAGAUUCUGGGUGCGGCUCGGCGAGACAUGAGGAUCACCCAUGUAGAAGGUGCUAGCC
apparent Kd [1]: 37.9 nM | apparent Kd [2]: 43.8 nM

AAUCAGUCAGGAUAUCGUUAAUUUAAUUGUUUGUUUUAGUUCGAGAAGGGACAUGAGGAUCACCCAUGUACUCA
apparent Kd [1]: 23.1 nM | apparent Kd [2]: 28.8 nM

AAUCCACAUGAGGAUCACCCAUGUCAGGAUAUACGCAUCGGACCGAUCGGCUGUUUGGGUAGAAGGGACGUGCA
apparent Kd [1]: 16 nM | apparent Kd [2]: 16.1 nM

AAUCGAUCAACAGGAUAUGCGCAAUGAUCUGAACAUGAGGAUCACCCAUGUGCAGAAGGGUUGGUCAUCUUUUGGGACGAGACA
apparent Kd [1]: 101 nM | apparent Kd [2]: 311 nM

AAUGCCAACGAAGGAUAUACAAACAUGAGGAUCACCCAUGUGUCUUUCGUGUAACUGGAAUUCGGGUAGAAGGUCGUUGACAUA
apparent Kd [1]: 24.2 nM | apparent Kd [2]: 23.2 nM

AAUGGCGCGAUAGCGCUAAUUAAAACAUGAGGAUCACCCAUGUAGGAUAUCCUACCGAAAUGGUAGGAGAAGGACAAGCAAUGA
apparent Kd [1]: 23.5 nM | apparent Kd [2]: 18.7 nM

AAUGUGUCAGGAUAUAGUAGACUCCUUGGAACGGUAGUCAGUUAGAAGGGACAUGAGGAUCACCCAUGUCGAGU
apparent Kd [1]: 19.3 nM | apparent Kd [2]: 19.6 nM

AAUUAACUCACAGGAUAUAGCAGAGGUCGAGUAAACUUACAGGCGACGAGGCUAGAAGGGUGACCACAUGAGGAUCACCCAUGU
apparent Kd [3]: 733 nM | apparent Kd [4]: 131 nM

AAUUAAUUAAUUAAUUCCUGCAUACAUGAGGAUCACCCAUGUAAGGAUAUCGUCAGGAAUACUGACGAGAAGGUACAUAGCAGG
apparent Kd [1]: 15.7 nM | apparent Kd [2]: 21.6 nM

AAUUAUAUACAGAAGGAGUUAUAUUGAGUAUUACUAGGAUAUGUUCACAUGAGGAUCACCCAUGUCAUAUUGGGAUUUAUUAUA
apparent Kd [1]: 21.6 nM | apparent Kd [2]: 27.9 nM

AAUUAUAUGUAGAAGGUACAGACUUAUGAGUAGUAAGGAUAUACAAAAUUAUUAAUUCUCAAGUUACAUGAGGAUCACCCAUGU
apparent Kd [3]: 11.6 nM | apparent Kd [4]: 8.33 nM

AAUUAUAUGUAGAAGGUACUAACAUAAGUGUUGUAAGGAUAUACCAAUUUAUUAGUUUUAAAGUUACAUGAGGAUCACCCAUGU
apparent Kd [3]: 12.4 nM | apparent Kd [4]: 7.98 nM

AAUUAUUGAUGAGGAUAUUGUGGUGAAACACGACAAGAAGGCAUUAUACACAUGAGGAUCACCCAUGUGAGCCUGAUGCAUAUA
apparent Kd [1]: 16.6 nM | apparent Kd [2]: 22.2 nM

AAUUAUUUACAGAAGGAGUAAGAUUAUGUAUUACUAGGAUAUGUUCACAUGAGGAUCACCCAUGUCAUUGUAGGUUUUAUAUGU
apparent Kd [1]: 10.8 nM | apparent Kd [2]: 8.19 nM

AAUUAUUUGUAGAAGGAAGGAGAUUUUGUAUUCUUAGGAUAUACUAUUACAUGAGGAUCACCCAUGUUUGAAGGGUUGCAAUGU
apparent Kd [1]: 47.5 nM | apparent Kd [2]: 59.8 nM

AAUUCACAUGAGGAUCACCCAUGUCAGGAUAUGGUGACGCGGGUUUCGGUGCGUGUUGCCAGAAGGGACAGCUA
apparent Kd [1]: 79.2 nM | apparent Kd [2]: 119 nM

AAUUCGUCAGGAUAUGCAUGUAAUUGUUACAUUUCUCCGUUGCAGAAGGGACAUGAGGAUCACCCAUGUAAGUC
apparent Kd [1]: 29.7 nM | apparent Kd [2]: 28.7 nM

AAUUGAAACGUAGGAUAUCGCAAAGAUCUAGAACGAGAAGGACGUACAUGAGGAUCACCCAUGUUAAAUGGUGAAGAUUAGAUG
apparent Kd [1]: 768 nM | apparent Kd [2]: 916 nM

AAUUGACACGUAGGAUAUCGCUCUAAUUAAACACGAGAAGGACGUACAUGAGGAUCACCCAUGUUAAAUGGUGUAGAUAAGUUG
apparent Kd [1]: 172 nM | apparent Kd [2]: 479 nM
